Results collected from several papers.
Compare with care: the assays were run in different laboratories.

N#C[C@@]12C[C@@H]1[C@@H](n1cnc3c(N[C@@H](C4CCC4)C4CC4)nc(I)nc31)[C@H](O)[C@@H]2O  half-life (male Wistar rat; plasma; oral; 3 mg/kg): 258 min
COc1ccc2cc3n(c(=O)c2c1OC)CCc1cc2c(cc1-3)OCO2  half-life (male Sprague-Dawley rat; blood; oral; 50 mg/kg): 94 min
O=C(C=Cc1ccccc1)Nc1cc(-c2ccnc(N3CCC(O)CC3)c2)ccn1  half-life (female Sprague-Dawley rat; plasma; oral; 50 mg/kg): 28.8 min
CC(=Nc1ccc(N=Cc2cnccn2)cc1)N(C)C  half-life (male Sprague-Dawley rat; plasma; oral; 200 mg/kg): 467 min
O=C1CC[C@H](N2Cc3cc(N4CCN(CC5CCN(c6ccc([C@@H]7c8ccc(O)cc8CC[C@@H]7c7ccccc7)cc6)CC5)CC4)ccc3C2=O)C(=O)N1  half-life (female Sprague-Dawley rat; plasma; oral; 20 mg/kg; fed): 383 min
C/C(=N\c1ccc(O)cc1)c1cc2ccccc2n1C  half-life (male Sprague-Dawley rat; plasma; intravenous; 5 mg/kg; single dose): ~270 min
O=c1cc(-c2ccc(O)c(O)c2)oc2cc(O)cc(O)c12  half-life (male Sprague-Dawley rat; plasma; oral; 30 mg/kg): 132 min
CC1(CN)CCN(c2cnc3c(Sc4ccncc4Cl)n[nH]c3n2)CC1  half-life (male Sprague-Dawley rat; plasma; intravenous; 2 mg/kg): 56.1 min
Nc1ccc(/C=C/C(=O)NCc2cc3cc(-c4ccc(C(=O)N5CCC(F)(F)CC5)cc4)cc(-c4ccc(F)cc4)c3o2)cn1  half-life (rat; plasma; oral; 3 mg/kg): 275 min
